For data set [1], the species on record is Homo sapiens. As to the kind of experiment: Anti-inflammatory activity in […] cells assessed as inhibition of LPS-stimulated NO release preincubated for 30 mins followed by LPS stimulation and measured after 24 hrs by Griess reagent based assay. The data set is classed as functional, cell-based.
In data set [2] the target is T1, Acetylcholinesterase (Rattus norvegicus, UniProt P37136).
T1 sequence (P37136 whole entry): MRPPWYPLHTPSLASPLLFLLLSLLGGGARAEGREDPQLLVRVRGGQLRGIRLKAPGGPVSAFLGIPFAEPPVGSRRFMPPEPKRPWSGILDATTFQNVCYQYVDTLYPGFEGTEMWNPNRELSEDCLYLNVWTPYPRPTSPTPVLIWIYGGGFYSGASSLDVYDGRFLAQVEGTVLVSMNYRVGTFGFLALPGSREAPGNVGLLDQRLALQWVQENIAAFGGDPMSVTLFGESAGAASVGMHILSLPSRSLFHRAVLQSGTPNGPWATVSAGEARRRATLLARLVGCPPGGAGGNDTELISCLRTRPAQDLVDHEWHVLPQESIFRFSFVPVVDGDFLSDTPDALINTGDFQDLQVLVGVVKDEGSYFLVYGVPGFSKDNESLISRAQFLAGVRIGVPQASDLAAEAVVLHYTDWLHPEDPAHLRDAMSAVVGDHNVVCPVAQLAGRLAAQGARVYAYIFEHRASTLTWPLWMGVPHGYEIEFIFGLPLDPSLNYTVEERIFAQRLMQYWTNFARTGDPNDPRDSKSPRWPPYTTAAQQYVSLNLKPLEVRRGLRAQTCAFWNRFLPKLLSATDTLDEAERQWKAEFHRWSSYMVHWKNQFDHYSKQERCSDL
The data set can be described thus: Inhibition of rat cortex AChE using acetylthiocholine iodide as substrate after 15 mins by Ellman's method. Background: DTNB colorimetry detects thiols as they appear.

A further data set addresses Butyrylcholinesterase (Rattus norvegicus, UniProt Q9JKC1). As to the kind of experiment: Inhibition of rat serum BuChE using butyrylthiocholine iodide as substrate after 15 mins by Ellman's method. The data set is classed as ADME.
Data set [3] concerns the target Acetylcholinesterase (Electrophorus electricus, UniProt O42275). As to the kind of experiment: Inhibition of electric eel AChE using acetylthiocholine iodide as substrate after 15 mins by Ellman's method.
In data set [4] the target is Acetylcholinesterase (Electrophorus electricus) (UniProt O42275). The data set can be described thus: Mixed-type inhibition of electric eel AChE at 2.5 to 10 uM preincubated for 15 mins followed by varying levels of acetylthiocholine iodide substrate addition by Lineweaver-Burk plot analysis.
Data set [5] can be described thus: Metal chelating activity assessed as compound-Al3+ complex formation at 37.5 uM after 30 mins by UV spectrometry method. The procedure, abridged:
(§1)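 Compound and metal salt (CuCl2, ZnCl2, FeSO4 or AlCl3), each 37.5 µM final in methanol, incubated 30 min at room temperature. UV-vis spectra recorded from 200 to 600 nm and compared with the compound alone.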

Data set [6] in a line: Metal chelating activity assessed as compound-Fe2+ complex formation at 37.5 uM after 30 mins by UV spectrometry method. In a few lines:
as §1

The nature of data set [7]: Metal chelating activity assessed as compound-Zn2+ complex formation at 37.5 uM after 30 mins by UV spectrometry method. In a few lines:
as §1

In data set [8] the target is T2, Amyloid-beta precursor protein (Homo sapiens, UniProt P05067). The data set can be described thus: Inhibition of human amyloid beta (1 to 42) self-induced aggregation at 25 uM after 24 hrs by Thioflavin T based fluorometric assay relative to control. In a few lines:
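Aβ1-42 (25 µM final) incubated with compound (25 µM final) in 50 mM phosphate buffer, pH 7.4, for 24 h at 37 °C under a sealing film. ThT (5 µM) in 50 mM glycine-NaOH, pH 8.5, then added and fluorescence measured. Triplicate; mean ± SD of three independent experiments.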

A short description of data set [9]: Inhibition of Cu2+ induced human amyloid beta (1 to 42) aggregation at 25 uM after 24 hrs by Thioflavin T based fluorometric assay relative to control. The procedure, abridged:
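Aβ1-42 (25 µM) and Cu2+ (25 µM) in HEPES buffer (20 mM, pH 6.6, 150 mM NaCl), with or without compound (25 µM final), incubated 24 h at 37 °C. ThT (5 µM) in glycine-NaOH, pH 8.5, added and fluorescence read. Triplicate; three independent experiments.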

Data set [10] addresses T2, Amyloid-beta precursor protein. The data set can be described thus: Inhibition of human amyloid beta (1 to 42) self-induced aggregation after 24 hrs by Thioflavin T based fluorometric assay. The procedure, abridged: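 Self-induced Aβ1-42 aggregation (25 µM peptide) in phosphate buffer, pH 7.4, for 24 h at 37 °C with varying compound concentrations. Aggregation read by ThT fluorescence (5 µM ThT, glycine-NaOH pH 8.5).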

Data set [11] has the same target. The data set can be described thus: Disaggregation of self-induced preformed fibrils of human amyloid beta (1 to 42) at 25 uM after 24 hrs by Thioflavin T based fluorometric assay relative to control. In a few lines: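 Aβ1-42 diluted in HEPES buffer (20 mM, pH 6.6, 150 mM NaCl) and pre-aggregated 24 h at 37 °C. Compound (25 µM) then added for another 24 h at 37 °C on a sealed plate. Remaining fibrils read by ThT fluorescence in glycine-NaOH, pH 8.5. Triplicate; three independent experiments.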

Data set [12] is described as follows: Disaggregation of Cu2+ induced preformed fibrils of human amyloid beta (1 to 42) at 25 uM after 24 hrs by Thioflavin T based fluorometric assay relative to control. In a few lines:
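Aβ1-42 (25 µM) with Cu2+ (25 µM) in HEPES buffer pre-aggregated 24 h at 37 °C. Compound (25 µM) then added for a further 24 h at 37 °C. Fibril content measured by ThT fluorescence (glycine-NaOH, pH 8.5). Triplicate; three independent experiments.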

A short description of data set [13]: Effective permeability of the compound in PBS/EtOH at 100 ug/ml after 18 hrs by PAMPA. The conditions noted are these: read-out: Peff. The class given is ADME.
The nature of data set [14]: Cytotoxicity against […] cells assessed as decrease in cell viability up to 10 uM measured after 24 hrs by MTT assay. The class given is cell-based. The procedure, abridged:
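BV-2 cells grown 24 h, then treated with compound (0.5, 2.5, 10.0 µM) for 30 min, with or without LPS (1.0 µg/mL), for a further 24 h. MTT (5 mg/mL) added for 4 h, formazan dissolved in DMSO, A490 read. Viability given as percent of untreated cells. Triplicate wells; three independent experiments.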
In general terms: Tetrazolium dyes change colour on reduction, which living cells bring about.

Data set [15] can be described thus: Effect on NO release in […] cells up to 10 uM after 24 hrs by Griess reagent based assay. The data set is classed as ADME, cell-based. The procedure, abridged:
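BV-2 cells in DMEM treated with compound alone, without LPS, up to 10 µM. Nitrite in culture supernatant measured by Griess reagent (A540) against a NaNO2 standard curve. Mean ± SD of three independent experiments.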

The nature of data set [16]: Anti-inflammatory activity in […] cells assessed as inhibition of LPS-stimulated TNFalpha release at 2.5 uM preincubated for 30 mins followed by LPS stimulation and measured after 24 hrs by ELISA relative to control. The class given is functional. The conditions noted are these: BV-2. The procedure, abridged:
(§2)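 Confluent BV-2 cells in DMEM preincubated 30 min with compound, tested over 0.5–10 µM, then stimulated with LPS (1.0 µg/mL) for 24 h. Released TNF-α measured by ELISA following kit instructions. Triplicate wells; mean ± SD of three independent experiments.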
Background: ELISA stands for enzyme-linked immunosorbent assay.

The species entered for data set [17] is Homo sapiens. As to the kind of experiment: Anti-inflammatory activity in […] cells assessed as inhibition of LPS-stimulated TNFalpha release at 0.5 uM preincubated for 30 mins followed by LPS stimulation and measured after 24 hrs by ELISA. The class given is functional, cell-based. In a few lines:
as §2

Structures are written as SMILES. Active and inactive are the calls of the source. The calls are words filed in the database; no cut-off is given here.

The source of these data is ChEMBL document CHEMBL4382240, “Discovery of novel 2,5-dihydroxyterephthalamide derivatives as multifunctional agents for the treatment of Alzheimer's disease” (Bioorg Med Chem, 2018).

T2 sequence (P05067 whole entry): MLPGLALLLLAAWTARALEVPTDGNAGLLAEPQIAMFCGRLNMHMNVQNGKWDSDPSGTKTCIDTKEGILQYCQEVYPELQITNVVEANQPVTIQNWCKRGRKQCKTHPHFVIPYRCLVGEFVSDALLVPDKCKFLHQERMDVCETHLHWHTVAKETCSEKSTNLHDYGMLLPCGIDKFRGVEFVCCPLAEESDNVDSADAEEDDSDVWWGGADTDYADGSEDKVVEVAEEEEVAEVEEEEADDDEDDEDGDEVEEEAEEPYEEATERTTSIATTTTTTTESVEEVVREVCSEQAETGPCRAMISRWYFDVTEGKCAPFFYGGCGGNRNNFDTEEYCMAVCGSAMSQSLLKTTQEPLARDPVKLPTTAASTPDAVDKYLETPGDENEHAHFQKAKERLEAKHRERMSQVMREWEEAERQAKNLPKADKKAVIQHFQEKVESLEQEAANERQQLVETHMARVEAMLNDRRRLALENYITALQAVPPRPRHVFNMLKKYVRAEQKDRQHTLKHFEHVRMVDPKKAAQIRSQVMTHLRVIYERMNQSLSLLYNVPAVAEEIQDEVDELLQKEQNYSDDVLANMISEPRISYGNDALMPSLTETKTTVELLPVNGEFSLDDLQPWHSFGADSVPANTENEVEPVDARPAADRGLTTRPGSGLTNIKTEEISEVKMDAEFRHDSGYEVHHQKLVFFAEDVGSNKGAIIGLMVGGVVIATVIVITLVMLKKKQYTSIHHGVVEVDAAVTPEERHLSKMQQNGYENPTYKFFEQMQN
Sequence of Acetylcholinesterase (Electrophorus electricus) (O42275 24-633 limits assumed): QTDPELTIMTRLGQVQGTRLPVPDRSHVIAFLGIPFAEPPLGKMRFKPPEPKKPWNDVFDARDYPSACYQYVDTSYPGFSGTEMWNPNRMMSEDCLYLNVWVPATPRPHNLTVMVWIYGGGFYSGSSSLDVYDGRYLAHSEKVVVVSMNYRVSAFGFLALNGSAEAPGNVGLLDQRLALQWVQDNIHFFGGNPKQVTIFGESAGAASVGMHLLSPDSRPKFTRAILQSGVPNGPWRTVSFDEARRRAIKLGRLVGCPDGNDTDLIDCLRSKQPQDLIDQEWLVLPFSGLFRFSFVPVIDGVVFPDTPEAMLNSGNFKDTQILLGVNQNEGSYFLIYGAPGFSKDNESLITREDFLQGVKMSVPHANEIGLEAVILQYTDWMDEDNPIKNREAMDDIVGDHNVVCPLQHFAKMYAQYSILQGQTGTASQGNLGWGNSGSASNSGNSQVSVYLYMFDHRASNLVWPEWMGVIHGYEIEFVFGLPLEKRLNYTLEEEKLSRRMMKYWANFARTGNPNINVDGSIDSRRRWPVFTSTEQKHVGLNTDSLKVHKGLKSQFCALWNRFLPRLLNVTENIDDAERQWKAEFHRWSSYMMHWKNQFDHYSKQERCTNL
Sequence of Acetylcholinesterase (Electrophorus electricus, UniProt O42275) (O42275 whole entry): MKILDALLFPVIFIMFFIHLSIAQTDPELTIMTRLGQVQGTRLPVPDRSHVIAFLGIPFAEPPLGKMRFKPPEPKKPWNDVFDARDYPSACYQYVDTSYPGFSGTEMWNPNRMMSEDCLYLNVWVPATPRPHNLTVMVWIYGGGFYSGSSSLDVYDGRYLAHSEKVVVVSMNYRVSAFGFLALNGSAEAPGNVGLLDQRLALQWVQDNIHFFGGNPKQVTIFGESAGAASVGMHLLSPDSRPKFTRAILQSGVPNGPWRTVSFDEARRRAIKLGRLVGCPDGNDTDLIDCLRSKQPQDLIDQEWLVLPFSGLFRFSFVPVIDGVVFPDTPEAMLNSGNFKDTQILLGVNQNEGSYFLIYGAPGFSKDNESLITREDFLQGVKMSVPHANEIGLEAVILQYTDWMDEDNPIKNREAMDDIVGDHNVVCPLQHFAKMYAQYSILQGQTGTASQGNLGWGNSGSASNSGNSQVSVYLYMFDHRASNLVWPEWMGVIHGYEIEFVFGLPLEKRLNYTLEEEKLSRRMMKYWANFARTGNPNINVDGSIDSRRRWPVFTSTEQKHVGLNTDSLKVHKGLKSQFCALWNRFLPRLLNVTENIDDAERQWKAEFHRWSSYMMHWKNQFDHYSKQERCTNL
Sequence of Butyrylcholinesterase (Q9JKC1 whole entry): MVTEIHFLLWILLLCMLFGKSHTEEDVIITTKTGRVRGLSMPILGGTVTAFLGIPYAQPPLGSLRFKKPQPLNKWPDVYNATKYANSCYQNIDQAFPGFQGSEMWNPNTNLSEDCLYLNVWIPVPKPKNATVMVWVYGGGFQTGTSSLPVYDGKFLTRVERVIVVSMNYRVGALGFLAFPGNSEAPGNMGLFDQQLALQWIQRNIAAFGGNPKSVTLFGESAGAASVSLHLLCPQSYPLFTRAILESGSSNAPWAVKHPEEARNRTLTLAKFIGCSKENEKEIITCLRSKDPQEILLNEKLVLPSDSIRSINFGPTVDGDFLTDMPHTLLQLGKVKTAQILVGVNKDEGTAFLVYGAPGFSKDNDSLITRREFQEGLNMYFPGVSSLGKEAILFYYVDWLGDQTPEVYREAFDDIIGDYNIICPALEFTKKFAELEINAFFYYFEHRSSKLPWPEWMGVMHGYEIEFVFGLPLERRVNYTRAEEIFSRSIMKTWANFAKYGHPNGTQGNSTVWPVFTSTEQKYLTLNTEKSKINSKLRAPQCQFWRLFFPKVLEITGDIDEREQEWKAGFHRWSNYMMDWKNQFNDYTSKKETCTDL

By inhibition is commonly meant the drop in the measured response relative to a control, in per cent. Usually IC50 stands for the concentration that gives 50% inhibition. Take `CCN(CCCCNC(=O)c1cc(O)c(C(=O)NCCCCN(CC)Cc2ccccc2OC)cc1O)Cc1ccccc1OC`: the inhibition result in the data set filed under Homo sapiens [1] was “Dose-dependent effect”; in data set [8] it was 96.2%; in data set [9], 71.7%. Further, the IC50 on Acetylcholinesterase [2] is 0.56 µM; at Butyrylcholinesterase it was over 100 µM; against Acetylcholinesterase [3], 5.12 µM; in data set [10], 3.05 µM. In addition, in data set [4], the inhibition result was “Active”. For the same molecule, the result in data set [5] and in [6] was Active. In addition, the outcome in data set [7] was inactive. For the same molecule, the Activity in data set [11] was 75.2%; in data set [12], 77.2%; in data set [14] it was “Non-Toxic”; in data set [15], “Non-Toxic”. In addition, the Papp at 18 h, 100 ug/ml in [13] amounted to 4.45 ×10⁻⁶ cm/s. For the same molecule, in data set [16], the inhibition at 2.5 µM came out at 37.1%. Also, the inhibition result in the data set listed under Homo sapiens [17] was “inactive”.
